Measurements collected from several papers.
PCNA: Proliferating cell nuclear antigen (PCNA, Homo sapiens, UniProt P12004)
MMP2: 72 kDa type IV collagenase (MMP2, Homo sapiens, UniProt P08253)
F10 trypsin-like site: Coagulation factor X, trypsin-like site (F10, Homo sapiens, UniProt P00742)
Ntsr1: Neurotensin receptor type 1 (Ntsr1, Rattus norvegicus, UniProt P20789)
CYP1B1: Cytochrome P450 1B1 (CYP1B1, Homo sapiens, UniProt Q16678)

For CCOC(=O)C(CC)(CCCSCCOCCOCCNc1ccc([N+](=O)[O-])c2nonc12)NC(=O)c1ccc(C2CC2)c(Cc2ccc(F)cc2)n1 (racemic), the EC50 was 0.0047 µM (Cannabinoid receptor 2 (CNR2, Homo sapiens, UniProt P34972); cAMP, agonist).
The Kd of CC[C@H](C)[C@H](NC(=O)[C@H](C)NC(=O)[C@H](CO)NC(=O)[C@H](CC(=O)O)NC(=O)[C@H](CCCCN)NC(=O)[C@H](CCCCN)NC(=O)CNC(=O)[C@H](Cc1c[nH]cn1)NC(=O)[C@@H](N)CCC(N)=O)C(=O)N[C@H](C(=O)N[C@@H](CC(=O)O)C(=O)N[C@@H](Cc1c[nH]cn1)C(=O)N[C@@H](Cc1ccccc1)C(=O)N[C@@H](CCSC)C(=O)N[C@@H](CCCNC(=N)N)C(=O)N[C@@H](CC(C)C)C(=O)N1CCC[C@H]1C(=O)N[C@@H](CCCCN)C(=O)N[C@@H](C)C(=O)O)[C@@H](C)O is reported as 24.9 µM (PCNA; binding, ITC; pH 7.4).
CC(C)C[C@H](NC(=O)[C@H](CCC(N)=O)NC(=O)[C@H](CC(C)C)NC(=O)[C@H](CO)NC(=O)[C@H](CO)NC(=O)[C@@H]1CCCN1C(=O)[C@H](Cc1c[nH]c2ccccc12)NC(=O)[C@H](CCC(N)=O)NC(=O)[C@H](Cc1c[nH]c2ccccc12)NC(=O)[C@H](Cc1c[nH]c2ccccc12)NC(=O)[C@@H](N)Cc1c[nH]cn1)C(=O)N[C@@H](CCCNC(=N)N)C(=O)NCC(=O)NCC(=O)NCC(=O)N[C@@H](CO)C(=O)O gave an IC50 of 0.078 µM (MMP2; enzyme activity, inhibitor, fluorescence).
O=C(N[C@H]1COC(=O)[C@@H](NC(=O)c2cccc(O)c2[O-])COC(=O)[C@@H](NC(=O)c2cccc(O)c2[O-])COC1=O)c1cccc(O)c1[O-].[Fe+3] has a Kd of 0.00041 µM (Neutrophil gelatinase-associated lipocalin (LCN2, Homo sapiens, UniProt P80188, C107S); binding, fluorescence; pH 7.4).
With NCC(O)c1ccc(O)c(O)c1F (stereo not drawn) the Ki was 38.7 µM (Beta-2 adrenergic receptor (ADRB2, Homo sapiens, UniProt P07550, T164I); ligand displacement, radioligand; cell membranes).
For CC[C@H](C)[C@H](NC(=O)[C@H](CCCCN)NC(=O)[C@H](CO)NC(=O)[C@H](CC(=O)O)NC(=O)[C@H](CCCCN)NC(=O)[C@H](CCCCN)NC(=O)CNC(=O)[C@H](Cc1c[nH]cn1)NC(=O)[C@@H](N)CCC(N)=O)C(=O)N[C@H](C(=O)N[C@@H](CC(=O)O)C(=O)N[C@@H](Cc1c[nH]cn1)C(=O)N[C@@H](Cc1ccccc1)C(=O)N[C@@H](CCSC)C(=O)N[C@@H](C)C(=O)N[C@@H](CC(C)C)C(=O)N1CCC[C@H]1C(=O)N[C@@H](CCCCN)C(=O)N[C@@H](C)C(=O)O)[C@@H](C)O, the Kd was 4.27 µM (PCNA; binding, ITC; pH 7.4).
NCC(O)c1cc(O)c(O)cc1F (stereo not drawn) gave a Ki of 5450 µM (Beta-2 adrenergic receptor (ADRB2, Homo sapiens, UniProt P07550, N293A); ligand displacement, radioligand; cell membranes).
The Ki of C[C@H](N)Cn1ncc2ccc3c(c21)CCCO3 is reported as 0.48 µM (Beta-2 adrenergic receptor (ADRB2, Homo sapiens, UniProt P07550); cell-free assay, radioligand).
The Ki of CC(C)(C)[C@H](NC(=O)[C@H](CCCNC(=N)N)NC(=O)Cc1ccc(CN)cc1)C(=O)N[C@@H](CCONC(=N)N)C(=O)NCc1ccc(C(=N)N)cc1 is reported as 28 µM (F10 trypsin-like site; enzyme activity, inhibitor; pH 8).
The Kb of CCc1c(C(=O)N[C@H](C(=O)O)C2CCCCC2)nn(-c2ccnc3cc(Cl)ccc23)c1-c1c(OC)cccc1OC is reported as > 10 µM (Ntsr1; calcium signal, antagonist, fluorescence).
With CC(C)=CCc1c(O)cc2c(c1O)C(=O)C[C@@H](c1ccc(O)cc1)O2 the Ki was 0.23 µM (CYP1B1; enzyme activity, inhibitor, fluorescence; 15 min, pH 7.4).
With O=C1C2(Cl)C3(Cl)C4(Cl)C(Cl)(Cl)C5(Cl)C3(Cl)C1(Cl)C5(Cl)C24Cl (stereo not drawn) the IC50 was > 333 µM (Histone-lysine N-methyltransferase SETD7 (SETD7, Homo sapiens, UniProt Q8WTS6); enzyme activity, inhibitor).
CC[C@H](C)[C@H](NC(=O)[C@H](CCCCN)NC(=O)[C@H](CO)NC(=O)[C@H](C)NC(=O)[C@H](CCCCN)NC(=O)[C@H](CCCCN)NC(=O)CNC(=O)[C@H](Cc1c[nH]cn1)NC(=O)[C@@H](N)CCC(N)=O)C(=O)N[C@H](C(=O)N[C@@H](CC(=O)O)C(=O)N[C@@H](Cc1c[nH]cn1)C(=O)N[C@@H](Cc1ccccc1)C(=O)N[C@@H](CCSC)C(=O)N[C@@H](CCCNC(=N)N)C(=O)N[C@@H](CC(C)C)C(=O)N1CCC[C@H]1C(=O)N[C@@H](CCCCN)C(=O)N[C@@H](C)C(=O)O)[C@@H](C)O gave a Kd of 2.45 µM (PCNA; binding, ITC; pH 7.4).
CC(C)(C)[C@H](NC(=O)[C@H](CCONC(=N)N)NC(=O)Cc1ccc(CN)cc1)C(=O)N[C@@H](CCCCN)C(=O)NCc1ccc(C(=N)N)cc1 gave a Ki of 18 µM (F10 trypsin-like site; enzyme activity, inhibitor; pH 8).
For c1ccc2c(c1)ccc1ccc3ccccc3c12, the Kd was 2.5 µM (CYP1B1; binding, absorbance; pH 7.4).
CC[C@H](C)[C@H](NC(=O)[C@H](CCCCN)NC(=O)[C@H](CO)NC(=O)[C@H](CC(=O)O)NC(=O)[C@H](CCCCN)NC(=O)[C@H](CCCCN)NC(=O)CNC(=O)[C@H](Cc1c[nH]cn1)NC(=O)[C@@H](N)CCC(N)=O)C(=O)N[C@@H](C)C(=O)N[C@@H](CC(=O)O)C(=O)N[C@@H](Cc1c[nH]cn1)C(=O)N[C@@H](Cc1ccccc1)C(=O)N[C@@H](CCSC)C(=O)N[C@@H](CCCNC(=N)N)C(=O)N[C@@H](CC(C)C)C(=O)N1CCC[C@H]1C(=O)N[C@@H](CCCCN)C(=O)N[C@@H](C)C(=O)O has a Kd of 55.5 µM (PCNA; binding, ITC; pH 7.4).
The Kb of COc1ccccc1-c1cc(C(=O)NC2(C(=O)O)CCCCC2)nn1-c1ccc(F)cc1 is reported as > 10 µM (Ntsr1; calcium signal, antagonist, fluorescence).
The IC50 of C#CCOc1ccc(S(=O)(=O)CC2CS2)cc1 (racemic) is reported as 7 µM (MMP2; enzyme activity, inhibitor, fluorescence).
